Experimental data taken from ChEMBL document CHEMBL5113533 (J Med Chem, 2022).
One block for each compound: values may come before it. Calls of active or inactive are those of the source.

Columns and labels:
THP-1 [1] = assay: Antiinflammatory activity against LPS-stimulated human THP-1 cells assessed as blockage of inflammatory phenotype by measuring m/z ratio at 5 uM pretreated for 1 hr followed by LPS stimulation and measured upto 24 hrs; format: functional, cell-based
Outline: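 THP-1 cells at 1 million/mL, pre-treated with compound at 5 μM for 1 h in technical triplicate, then 100 ng/mL LPS for 24 h. Pellets frozen on dry ice, thawed, washed in 100 mM Tris–HCl pH 7.5 at 4 °C. MALDI-TOF MS read-out is the normalized m/z 4964/4632 ratio, with a 40% cutoff used for hit calling; three biological replicates.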

THP-1 [2] = assay: Antiinflammatory activity against LPS-stimulated human THP-1 cells assessed reduction in TNFalpha level pretreated at 5 uM for 1 hr followed by LPS stimulation and measured upto 24 hrs by ELISA analysis; format: functional, cell-based
Outline: (§1)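 THP-1 cells pre-treated with compound for 1 h (5 μM or 1 μM, depending on the compound), then stimulated with 100 ng/mL LPS. Culture supernatant was taken at 24 h, and TNF-α, IL-6 or IL-1β was measured by sandwich ELISA at 450 nm with 540 nm correction; four biological replicates.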

THP-1 [3] = assay: Antiinflammatory activity against LPS-stimulated human THP-1 cells assessed reduction in IL-1beta level pretreated at 5 uM for 1 hr followed by LPS stimulation and measured upto 24 hrs by ELISA analysis; format: functional, cell-based; outline: as §1
THP-1 [4] = assay: Antiinflammatory activity against LPS-stimulated human THP-1 cells assessed reduction in IL-6 level pretreated at 5 uM for 1 hr followed by LPS stimulation and measured upto 24 hrs by ELISA analysis; format: functional, cell-based; outline: as §1
[5] = biological target: Mitogen-activated protein kinase 14 (Homo sapiens) (UniProt Q16539); assay: Binding affinity to P38alpha (unknown origin) measured at 0.05 to 333.33 nM after 600 secs by SPR analysis; conditions: dose 0.05-333.33 nM, time 600.0 sec
Chain of Mitogen-activated protein kinase 14 (Homo sapiens) (Q16539 whole entry): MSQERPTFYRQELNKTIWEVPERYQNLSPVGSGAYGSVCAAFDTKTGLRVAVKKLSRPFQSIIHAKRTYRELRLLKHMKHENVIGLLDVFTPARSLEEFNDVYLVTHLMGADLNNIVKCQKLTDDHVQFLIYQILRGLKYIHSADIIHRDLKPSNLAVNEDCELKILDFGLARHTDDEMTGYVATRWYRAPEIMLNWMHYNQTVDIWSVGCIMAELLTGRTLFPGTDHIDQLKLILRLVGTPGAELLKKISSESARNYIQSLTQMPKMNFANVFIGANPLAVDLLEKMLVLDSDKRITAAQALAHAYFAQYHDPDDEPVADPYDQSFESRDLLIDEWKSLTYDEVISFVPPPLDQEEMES
Outline: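 Biotinylated avidin-p38α was captured on a streptavidin chip from 50 μg/mL, reaching about 7719 RU. A 10-point series (0.05–333.33 nM) ran multicycle at 2 °C against a control surface: 90 s injection at 30 μL/min, then 600 s dissociation.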

THP-1 [6] = assay: Antiinflammatory activity against Escherichia coli induced human THP-1 cells assessed as reduction in proinflammatory phenotype at 1 uM for 1 hr followed by Escherichia coli stimulation and measured upto 24 hrs by MALDI-TOF MS analysis; format: functional, cell-based
Outline: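 THP-1 cells pre-treated with compound for 1 h, then infected with live E. coli (MOI 2), spun 500g 5 min, left 15 or 30 min for uptake, then 100 μg/mL gentamicin for 1 h and 20 μg/mL gentamicin thereafter, up to 24 h. Pellets frozen on dry ice, thawed, washed in 100 mM Tris–HCl pH 7.5 at 4 °C, and read by MALDI-TOF MS as the normalized m/z 4964/4632 ratio.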

[7] = biological target: MAP kinase-activated protein kinase 2 (Homo sapiens) (UniProt P49137); assay: Inhibition of MK2 in Escherichia coli -stimulated human THP-1 cells assessed as reduction in p38alpha MAPK phosphorylation at 1 uM pretreated for 1 hr followed by Escherichia coli stimulation and measured up to 15 mins by western blot analysis; format: cell-based; conditions: time 1.15 hrs
Chain of MAP kinase-activated protein kinase 2 (Homo sapiens) (P49137 whole entry, looked up): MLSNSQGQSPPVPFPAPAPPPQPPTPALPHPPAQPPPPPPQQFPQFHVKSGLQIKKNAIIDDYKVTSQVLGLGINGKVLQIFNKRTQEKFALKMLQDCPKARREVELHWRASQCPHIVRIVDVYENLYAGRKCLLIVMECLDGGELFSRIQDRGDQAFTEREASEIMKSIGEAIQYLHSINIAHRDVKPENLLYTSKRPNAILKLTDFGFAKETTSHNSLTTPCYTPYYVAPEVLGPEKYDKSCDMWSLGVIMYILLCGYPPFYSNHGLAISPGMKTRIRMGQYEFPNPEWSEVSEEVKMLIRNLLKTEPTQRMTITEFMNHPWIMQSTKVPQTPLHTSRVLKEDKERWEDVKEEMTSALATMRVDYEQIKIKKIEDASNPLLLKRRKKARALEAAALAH

SMILES: CC[C@@H]1C(=O)N(C)c2cnc(Nc3ccc(C(=O)NC4CCN(C)CC4)cc3OC)nc2N1C1CCCC1
Activity (THP-1 [1]): Active
Activity (THP-1 [2]): Active
Activity (THP-1 [3]): Active
Activity (THP-1 [4]): Active

Activity [5]: Active
SMILES: Cc1ccc(C(=O)Nc2ccc(CN3CCN(C)CC3)c(C(F)(F)F)c2)cc1C#Cc1cnc2cccnn12

inhibition [7]: Active
SMILES: Cc1c(F)cc(C(=O)NC2CC2)cc1-c1ccc(C(=O)NCC(C)(C)C)cn1
Activity (THP-1 [6]): Active
